According to ChEMBL document CHEMBL1129331, “Synthesis and physicochemical, biological, and pharmacological properties of new bile acids amidated with cyclic amino acids” (J Med Chem, 1996):
Values after ≈ are worked out from the molar mass of the structure shown.

Legend:
cholylglycine hydrolase = test: The compound was incubated with cholylglycine hydrolase and tested for determining the stability towards C-24 Deamination; format: ADME; conditions: cholylglycine hydrolase
[1] = The compound was incubated with human stools and tested for determining the stability towards 7 dehydroxylation; format: ADME
[2] = Water solubility was determined; format: ADME; conditions: read-out: WS
Procedure, shortened: (§1)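 Protonated form; measured on saturated solutions at pH 1.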

Rattus norvegicus [3] = test: Calcium output in Bile Fistula rats after iv coinfusion of TCDCA and compound.; format: ADME, organism-based; conditions: in vivo
Procedure, shortened: (§2)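 Bile fistula Sprague-Dawley rats (200-250 g). TCDCA and test bile acid given as sodium salts, coinfused via jugular vein, each at 8 μmol/min/kg for 1 h. Bile collected at 30-min intervals for 3 h. Calcium, ALP and LDH in bile measured enzymatically; bile acid composition by HPLC (65% methanol, 15 mM ammonium acetate, pH 5.4). Mean ± SD.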

Rattus norvegicus [4] = test: Alkaline phosphatase in Bile Fistula rats after iv coinfusion of TCDCA and compound.; format: ADME, organism-based; conditions: in vivo; procedure, shortened: as §2
Rattus norvegicus [5] = test: Bile flow in Bile Fistula rats after iv coinfusion of TCDCA and compound.; format: ADME, organism-based; conditions: in vivo; procedure, shortened: as §2
[6] = Critical micellar pH was determined
Procedure, shortened: (§3)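 20 mL of 50 mM bile salt solution titrated with 0.1 M HCl. CMpH is taken as the pH at which precipitate of the protonated form is first seen by turbidity at 500 nm. Confirmed by back-titration with 0.1 M NaOH until the suspension clears.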

[7] = Acidity constant was determined; format: ADME
Rattus norvegicus [8] = test: Maximum biliary secretion rate of TCDCA after iv coinfusion in Bile fistula rats.; format: ADME, organism-based; conditions: in vivo; procedure, shortened: as §2
Rattus norvegicus [9] = test: Secretion of cholesterol in Bile Fistula rats after the iv administration of compound, expressed as the residual secretion rate; format: ADME, organism-based; conditions: in vivo
Procedure, shortened: (§4)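 Male Sprague-Dawley rats (300-330 g), urethane-anesthetized, bile duct cannulated. After 1 h baseline, sodium salt infused via femoral vein at 10 μmol/min/kg for 1 h; bile collected at 15-min intervals for 3 h. Flow measured gravimetrically; bile acids, cholesterol and phospholipid measured enzymatically. Smax and Tmax read from secretion-time plots; Rs is the rate at hour 3. Mean ± SD, n=6.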

Rattus norvegicus [10] = test: Secretion of cholesterol in Bile Fistula rats after the iv administration of compound, expressed as the maximum secretion rate i; format: ADME, organism-based; conditions: in vivo; procedure, shortened: as §4
[11] = Partition coefficient (logP); format: physicochemical; conditions: octanol/water
Procedure, shortened: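 Octanol/water partition coefficient of the protonated species, calculated rather than measured.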

Rattus norvegicus [12] = test: Lactate dehydrogenase in Bile Fistula rats after iv coinfusion of TCDCA and compound.; format: ADME, organism-based; conditions: in vivo; procedure, shortened: as §2
[13] = Relative lipophilicity was determined; format: physicochemical; conditions: C-18 reverse phase HPLC
Procedure, shortened: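 C-18 reverse-phase HPLC run isocratically at 0.9 mL/min. Mobile phase 65% (v/v) aqueous methanol with 2 mM ammonium acetate, pH 7, so that all bile acids are fully ionized.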

Rattus norvegicus [14] = test: Secretion of Bile in Bile Fistula rats after the iv administration of compound, expressed as the maximum secretion rate; format: ADME, organism-based; conditions: in vivo; procedure, shortened: as §4
Rattus norvegicus [15] = test: Secretion of Bile in Bile Fistula rats after the iv administration of compound, expressed as the residual secretion rate i; format: ADME, organism-based; conditions: in vivo; procedure, shortened: as §4
Rattus norvegicus [16] = test: Secretion of Bile acids in Bile Fistula rats after the iv administration of compound, expressed as the maximum secretion rate i; format: ADME, organism-based; conditions: in vivo; procedure, shortened: as §4
Rattus norvegicus [17] = test: Secretion of Bile acids in Bile Fistula rats after the iv administration of compound, expressed as the residual secretion rate; format: ADME, organism-based; conditions: in vivo; procedure, shortened: as §4
Rattus norvegicus [18] = test: Secretion of phospholipid in Bile Fistula rats after the iv administration of compound, expressed as the maximum secretion rate i; format: ADME, organism-based; conditions: in vivo; procedure, shortened: as §4
Rattus norvegicus [19] = test: Secretion of phospholipid in Bile Fistula rats after the iv administration of compound, expressed as the residual secretion rate i; format: ADME, organism-based; conditions: in vivo; procedure, shortened: as §4
[20] = Critical Micellar concentration was determined; format: ADME
Procedure, shortened: (§5)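 Measured in water from surface tension, using the maximum bubble-pressure method.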

[21] = The compound was incubated with human stools and tested for determining the stability towards 7-dehydroxylation; format: ADME, organism-based
Procedure, shortened: (§6)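 Homogenized fresh human stool (500 mg) in 5 mL chopped meat-glucose medium; bile acid added at 0.05 mM final; 37 °C. Sampled at 0–72 h and stopped with 30% KOH. Bile acids recovered by C-18 solid-phase extraction, then analyzed by TLC and by HPLC with 75% methanol/15 mM ammonium acetate, pH 5.4.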

Rattus norvegicus [22] = test: Maximum biliary secretion rate of bile acids after iv coinfusion in Bile fistula rats.; format: ADME, organism-based; conditions: in vivo; procedure, shortened: as §2
[23] = The compound was incubated with human stools and tested for determining the stability towards C-24 Deamination; format: ADME, organism-based; conditions: in the assay text read “7-dehydroxylation” for “C-24 Deamination”; procedure, shortened: as §6
[24] = Acidity constant of the compound. was determined; format: ADME
[25] = Critical micellar pH of the compound. was determined; procedure, shortened: as §3
[26] = Critical Micellar concentration of the compound. was determined; format: ADME; procedure, shortened: as §5
[27] = Water solubility of the compound. was determined; format: ADME; conditions: read-out: S; procedure, shortened: as §1

Structure (SMILES) | half-life (cholylglycine hydrolase) | solubility [2] | Smax (Rattus norvegicus [3]) | [ALP]max (Rattus norvegicus [4]) | Smax (Rattus norvegicus [5]) | CMpH [6] | pKa [7] | Smax (Rattus norvegicus [8]) | Rs (Rattus norvegicus [9]) | Smax (Rattus norvegicus [10]) | logP [11] | [LDH]max (Rattus norvegicus [12]) | rK [13] | Smax (Rattus norvegicus [14]) | Rs (Rattus norvegicus [15]) | Smax (Rattus norvegicus [16]) | Rs (Rattus norvegicus [17]) | Smax (Rattus norvegicus [18]) | Rs (Rattus norvegicus [19]) | CMC [20] | further results
C[C@H](CCC(=O)NCCS(=O)(=O)O)[C@H]1CC[C@H]2[C@@H]3[C@H](O)C[C@@H]4C[C@H](O)CC[C@]4(C)[C@H]3C[C@H](O)[C@]12C [TAUROCHOLIC ACID] | 4 h |  |  |  |  |  |  |  |  |  |  |  |  |  |  |  |  |  |  |  | half-life [1]: 6 h
CO[C@H]1C[C@H](C(=O)O)N(C(=O)CCC(C)C2CC[C@H]3[C@@H]4[C@@H](O)CC5C[C@H](O)CC[C@]5(C)[C@H]4CC[C@]23C)C1 (stereo partly specified) | > 72 h | 30 µM (≈ 15.6 µg/mL) | 0.71 µM/min/kg | 30 IU/L | 5.04 mL/h/kg | 6.5 | 3.5 | 6.96 µM/min/kg | 12 nM/min/kg | 28 nM/min/kg | 3.86 | 14 UI l-1 | 0.7 | 5.4 mL/h/kg | 2.64 mL/h/kg | 11.1 µM/min/kg | 0.8 µM/min/kg | 0.28 µM/min/kg | 0.12 µM/min/kg | 29 mM | half-life [21]: > 72 h; Smax (Rattus norvegicus [22]): 4.67 µM/min/kg
CC(CCC(=O)N1CCC[C@@H]1C(=O)O)C1CC[C@H]2[C@@H]3C[C@H](O)C4C[C@H](O)CC[C@]4(C)[C@H]3CC[C@]12C (stereo partly specified) | > 72 h | 52 µM (≈ 25.5 µg/mL) | 0.42 µM/min/kg | 57 IU/L | 4.98 mL/h/kg | 6.6 | 3.9 | 3.88 µM/min/kg | 46 nM/min/kg | 60 nM/min/kg | 4.41 | 95 UI l-1 | 0.94 | 4.02 mL/h/kg | 2.82 mL/h/kg | 5.7 µM/min/kg | 1.4 µM/min/kg | 0.34 µM/min/kg | 0.21 µM/min/kg | 25 mM | half-life [23]: > 72 h; Smax (Rattus norvegicus [22]): 3.02 µM/min/kg
C[C@H](CCC(=O)O)[C@H]1CC[C@H]2[C@@H]3C[C@H](O)[C@@H]4C[C@H](O)CC[C@]4(C)[C@H]3CC[C@]12C [HYODEOXYCHOLIC_ACID] |  |  |  |  |  |  |  |  |  |  | 4.27 |  | 0.89 |  |  |  |  |  |  |  | pKa [24]: 5; CMpH [25]: 8.1; CMC [26]: 14 mM; solubility [27]: 15 µM (≈ 5.89 µg/mL)
CC(CCC(=O)NCC(=O)O)C1CC[C@H]2[C@@H]3C[C@H](O)C4C[C@H](O)CCC4(C)[C@H]3CCC12C (stereo partly specified) | 5 h |  |  |  |  |  |  |  |  |  |  |  |  |  |  |  |  |  |  |  | 
CC(CCC(=O)N1CCC[C@@H]1C(=O)O)C1CC[C@H]2[C@@H]3[C@@H](O)CC4C[C@H](O)CC[C@]4(C)[C@H]3CC[C@]12C (stereo partly specified) | > 72 h | 113 µM (≈ 55.3 µg/mL) | 0.42 µmol/min/kg | 32 IU/L | 5.16 mL/h/kg | 6 | 3.9 | 5.43 µM/min/kg | 31 nM/min/kg | 55 nM/min/kg | 5.83 | 16 UI l-1 | 1.25 | 5.4 mL/h/kg | 3 mL/h/kg | 6 µM/min/kg | 0.9 µM/min/kg | 0.28 µM/min/kg | 0.11 µM/min/kg | 15 mM | half-life [21]: > 72 h; Smax (Rattus norvegicus [22]): 3.22 µM/min/kg
CC(CCC(=O)N1C[C@@H](O)C[C@@H]1C(=O)O)C1CC[C@H]2[C@@H]3[C@@H](O)CC4C[C@H](O)CC[C@]4(C)[C@H]3CC[C@]12C (stereo partly specified) | > 72 h | 250 µM (≈ 126 µg/mL) | 0.37 µM/min/kg | 31 IU/L | 5.4 mL/h/kg | 4.7 | 3.1 | 4.98 µM/min/kg | 31 nM/min/kg | 68 nM/min/kg | 3.59 | 10 UI l-1 | 0.6 | 5.82 mL/h/kg | 2.76 mL/h/kg | 6.3 µM/min/kg | 0.9 µM/min/kg | 0.25 µM/min/kg | 0.12 µM/min/kg | 10 mM | half-life [21]: > 72 h; Smax (Rattus norvegicus [22]): 3.27 µM/min/kg
CC(CCC(=O)N1CCC[C@H]1C(=O)O)C1CC[C@H]2[C@@H]3[C@@H](O)CC4C[C@H](O)CC[C@]4(C)[C@H]3CC[C@]12C (stereo partly specified) | > 72 h | 59 µM (≈ 28.9 µg/mL) | 0.38 µM/min/kg | 30 IU/L | 5.82 mL/h/kg | 6 | 3.9 | 3.64 µM/min/kg | 28 nM/min/kg | 52 nM/min/kg | 4.41 | 71 UI l-1 | 0.92 | 3.9 mL/h/kg | 3.06 mL/h/kg | 7.9 µM/min/kg | 1.6 µM/min/kg | 0.2 µM/min/kg | 0.09 µM/min/kg | 7 mM | half-life [21]: > 72 h; Smax (Rattus norvegicus [22]): 2.07 µM/min/kg
CC(CCC(=O)N1CCC[C@@H]1C(=O)O)C1CC[C@H]2[C@@H]3[C@H](O)[C@H](O)C4C[C@H](O)CC[C@]4(C)[C@H]3CC[C@]12C (stereo partly specified) | > 72 h | 60 µM (≈ 30.3 µg/mL) | 0.39 µM/min/kg | 34 IU/L | 6 mL/h/kg | 6.6 | 3.9 | 5.07 µM/min/kg | 23 nM/min/kg | 52 nM/min/kg | 3.71 | 48 UI l-1 | 0.85 | 3.6 mL/h/kg | 2.28 mL/h/kg | 6 µM/min/kg | 1.8 µM/min/kg | 0.28 µM/min/kg | 0.26 µM/min/kg | 30 mM | half-life [23]: > 72 h; Smax (Rattus norvegicus [22]): 3.41 µM/min/kg
